Experimental data collected from several papers.
Lines come from different studies, so protocols differ.
BRAF: Serine/threonine-protein kinase B-raf (BRAF, Homo sapiens, UniProt P15056)
BRAF V600E: Serine/threonine-protein kinase B-raf (BRAF, Homo sapiens, UniProt P15056, V600E)

Compound | target | read-out | action | technique | tested at | endpoint | result
N#Cc1ccc(NC(=O)Nc2ccccc2)cc1 | BRAF | cell-free assay | – | competition with immobilised ligand | 25 µM | remaining binding | 100%
C=CC(=O)N1CCC[C@@H](n2nc(-c3ccc(Oc4ccccc4)cc3)c3c(N)ncnc32)C1 | BRAF | enzyme activity | inhibitor | – | 1 µM | inhibition | 51%
C[C@H]1CC[C@H](n2c3cnccc3c3cnc(Nc4ccc5c(n4)CCN(C(=O)CO)C5)nc32)CC1 | BRAF | cell-free assay | – | competition with immobilised ligand | 1 µM | remaining binding | 74%
C=CC(=O)N1CCC([C@@H]2CCNc3c(C(N)=O)c(-c4ccc(Oc5ccccc5)cc4)nn32)CC1 | BRAF V600E | enzyme activity | inhibitor | – | 1 µM | inhibition | 0%
C#Cc1cnc(Nc2ccnc(CO)c2)nc1Nc1ccccc1S(C)(=O)=NC#N (centres unmarked) | BRAF | cell-free assay | – | – | 1 µM | remaining signal | 92%
CN1CCN(C(=O)c2ccc(NC(=O)Nc3ccc(N(C)c4ccnc(Nc5ccc(CS(C)(=O)=O)cc5)n4)cc3)cc2)CC1 | BRAF | binding | – | competition with immobilised ligand | 1 µM | remaining binding | 89%
COc1ccc2oc(-c3ccc4nc(N)oc4c3)c/c(=N\c3ccccc3NC(=O)CCN)c2c1 | BRAF V600E | cell-free assay | – | – | 1 µM | remaining signal | 100%
CCCCC(=O)Nc1ccc(-c2ccc3ncn(CCC)c(=O)c3c2)cn1 | BRAF | binding | – | competition with immobilised ligand | 0.5 µM | remaining binding | 97%
CO[C@@H]1[C@H](N(C)C(=O)c2ccccc2)C[C@H]2O[C@]1(C)n1c3ccccc3c3c4c(c5c6ccccc6n2c5c31)C(=O)NC4 | BRAF | enzyme activity | inhibitor | – | 1 µM | inhibition | 6%
C1=C/COCc2cc(ccc2OCCN2CCCC2)Nc2nccc(n2)-c2cccc(c2)COC/1 | BRAF V600E | binding | – | – | 0.1 µM | remaining binding | 85%
Cc1ccc(NC(=O)c2ccnc(C(F)(F)F)c2)cc1-c1cc(OCCO)nc(N2CCOCC2)c1 | BRAF V600E | binding | – | – | 1 µM | remaining binding | 0.35%
CC#CC(=O)N1CCC[C@H]1c1nc(-c2ccc(C(=O)Nc3ccccn3)cc2)c2c(N)nccn12 | BRAF V600E | enzyme activity | inhibitor | – | 1 µM | inhibition | 44%
COc1ccc2[nH]c3c4[nH]c5ccc(OC)cc5c4c4c(c3c2c1)C(=O)NC4=O | BRAF V600E | binding | – | – | 1 µM | remaining binding | 89%
Cc1cc2c(C(N)=O)c(N)n(-c3c(C)ccc(O)c3C)c2nc1C | BRAF V600E | binding | – | competition with immobilised ligand | 1 µM | remaining binding | 0.75%
